Source: PubChem (The Scripps Research Institute Molecular Screening Center)
OX1R antag-1: OX1R (human) antagonism; O43613; OX1R-expressing cells, FRET antagonist read-out; inhibition, % at 6.6 µM; 330,000 compounds, 1.8% hits; in the data active = inhibition mostly above about 38%, no sharp cut-off; inactive = mostly below about 40%;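 also: 0% = agonist challenge alone and 100% = reference antagonist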
Target sequence (O43613 whole entry, looked up): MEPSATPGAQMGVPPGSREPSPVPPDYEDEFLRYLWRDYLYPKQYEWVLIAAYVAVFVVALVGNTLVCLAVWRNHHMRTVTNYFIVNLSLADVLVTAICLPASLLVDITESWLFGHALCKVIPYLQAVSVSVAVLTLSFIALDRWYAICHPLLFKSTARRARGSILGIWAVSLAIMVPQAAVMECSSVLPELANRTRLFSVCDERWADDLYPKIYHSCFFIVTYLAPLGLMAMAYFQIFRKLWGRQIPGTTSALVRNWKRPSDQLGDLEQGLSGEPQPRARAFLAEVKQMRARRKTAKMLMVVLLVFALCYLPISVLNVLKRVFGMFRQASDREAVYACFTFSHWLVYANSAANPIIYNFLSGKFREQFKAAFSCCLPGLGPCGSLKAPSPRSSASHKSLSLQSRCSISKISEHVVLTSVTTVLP
CHO parental Ca: counter-screen for OX1R antagonists: effect in parental CHO cells. 330,000 compounds, 0.63% hits. AID 463079. parental CHO-K1, ATP-induced calcium, Fluo-8 fluorescence. inhibition, % at 5.6 µM;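 active = inhibition above that plate's mean sample inhibition plus 3 SD, cut at about 26% in these data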;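 also: 0% = ATP-challenged DMSO wells and 100% = DMSO wells without ATP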
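test system = CHO parental line | reagent = ATP stimulus | measured by = intracellular calcium via Fluo-8 no-wash fluorescent dye | control set = ATP and no-ATP DMSO wells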
GPR7 antagonist: human neuropeptides B/W receptor 1 antagonism; 290,000 compounds, 1.1% hits; inhibition, % at 4.4 µM; P48145; GPR7-expressing cells, fluorescence antagonist assay; in the data active = inhibition above about 16%, passing the limit was not always enough;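 also: cells stimulated with the agonist NPW; 0% = agonist with vehicle and 100% = vehicle without agonist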
TAAR1 agonist: agonists of human TAAR1; 360,000 compounds, 0.99% hits; CHO RD-HGA16 TAAR1, Fluo-8 calcium fluorescence; vehicle wells 0%, saturating PEA agonist 100%; activation, % at 3 µM; AID 624467; Q96RJ0;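 active = activation above the mean activation of all test compounds in the run plus 3 SD, cut at about 38% in these data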
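Signal – calcium-sensitive Fluo-8 signal, excitation 470-495, emission 515-575 nm · System – RD-HGA16 (CHO) cells co-expressing Gα16 and hTAAR1 · Incubation – 17-24 h seeding, 75 min 37 °C dye, 30 min RT · Compound dosing – 3 µM single concentration · Repeats – no replicates (n 1)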
TAAR1 antag: antagonists of human TAAR1; AID 624466; CHO RD-HGA16 TAAR1, Fluo-8 calcium fluorescence, antagonist; inhibition, % at 3 µM; Q96RJ0; 360,000 compounds, 1.5% hits;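 active = inhibition above a per-plate cutoff, the mean inhibition of test compounds on that plate plus 3 SD, cut at about 49% in these data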;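 also: 0% = DMSO plus EC80 beta-PEA response and 100% = DMSO alone without agonist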
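Test system: RD-HGA16 CHO cells with stable hTAAR1 and Gα16 / Probe or stimulus: EC80 β-phenethylamine stimulus / Times: seeding 17-24 h prior, 75-min 37 °C, 30-min RT dye loading / Detection: Fluo-8 calcium-sensitive fluorescence / Read-out basis: % inhibition scaled between DMSO and EC80 PEA controls / Repeats: singlicate, one well per test compound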
OX1R antag-2: human HCRTR1 antagonism; CHO/OX1R cells, Fluo-8 calcium fluorescence, orexin A; inhibition, % at 5 µM; 330,000 compounds, 0.43% hits;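 active = inhibition above its plate's threshold, mean inhibition of all tested compounds on the plate plus 3 SD, cut at about 37% in these data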;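 also: 0% = orexin A challenge wells and 100% = SB-334867-A antagonist wells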
Numbers without * were called inactive; . = no result given. Shown are actives, neighbours in structure and some others; about 4.6% of the full set was active somewhere.

SMILES | OX1R antag-1 | CHO parental Ca | GPR7 antagonist | TAAR1 agonist | TAAR1 antag | OX1R antag-2
COc1ccc(COc2cc(-c3cccc(OC)c3)nc3ccc(NC(=O)c4ccc(Cl)cc4)cc23)cc1 | 21 | 8 | -6 | 8 | 26 | -20
CCOC(=O)c1c(C)[nH]c(C(=O)COC(=O)[C@H](C)N2C(=O)C3CCCCC3C2=O)c1C (stereo partly specified) | . | . | . | 20 | 56* | .
Cc1ccccc1OCC(=O)NS(=O)(=O)c1ccc(Cl)cc1 | 21 | -8 | -1 | 11 | -2 | -24
Cc1cc(C(=O)NNC(=O)c2cccc([N+](=O)[O-])c2)n[nH]1 | 28* | -1 | . | 12 | -5 | 7
O=c1c2ccccc2sn1-c1cccc(Cl)c1 | . | . | . | 39* | 22 | .
CC(Oc1ccc(Br)cc1)C(=O)Nc1ccncc1 (stereo unspecified) | 14 | -1 | 3 | 21 | 21 | 0
C=CCN1C(=O)c2ccc(C(=O)N(C)CC(=O)Nc3ccc(OCC)c(OCC)c3)cc2C1=O | 27 | 39* | . | 1 | -19 | -5
c1ccc(-c2nc3nc4ccccc4nc3n2CC2CCCO2)cc1 (stereo unspecified) | 24 | -12 | -14 | 22 | 51* | -18
COc1ccc(N2C(=O)c3n[nH]c(C(C)C)c3C2c2ccc(C)cc2)cc1 (stereo unspecified) | . | . | . | 4 | -29 | .
Cn1c(Cn2c(=O)sc3ccccc32)nnc1SCc1ccccc1F | 13 | 43* | -9 | -1 | 9 | -15
O=S(=O)(NCC1CCCO1)c1cccc2nsnc12 (stereo unspecified) | 41* | 4 | 3 | 11 | 0 | -3
O=C(Nc1sc2c(c1C(=O)O)CCCC2)c1ccc(F)cc1 | . | . | -8 | -2 | 9 | .
CC(OC(=O)c1ccccc1Nc1ccc(SC(F)F)cc1)C(N)=O (stereo unspecified) | 36 | 47* | -12 | 11 | 31 | 29
O=C(CSc1nc2ccccc2s1)N1c2ccccc2Sc2ccc(C(F)(F)F)cc21 | 6 | -3 | -18 | 2 | -12 | -12
CC(C)NC(=O)c1ccc(COCC(F)(F)C(F)F)cc1 | 11 | -2 | 2 | 9 | 2 | -18
NS(=O)(=O)c1ccc(N/N=C/c2ccccn2)c([N+](=O)[O-])c1 | 46* | -3 | -11 | 0 | 10 | -12
COc1ccc(NC(=O)c2cc(C3CCCCN3C(=O)c3ccc(Cl)cc3)on2)c(C)c1 (stereo unspecified) | . | . | . | 5 | -9 | .
COCC(C)n1c(SCC(=O)N2CCc3ccccc3C2)nc2ccccc2c1=O (stereo unspecified) | 70* | -21 | -5 | 0 | -9 | -25
FC(F)(F)c1cc(-c2ccccn2)nc2cc(-c3ccccc3)nn12 | 6 | -10 | 6 | 3 | -15 | -2
Cc1cc(C)nc(SSc2nc(C)cc(C)n2)n1 | 8 | -8 | -1 | 46* | 26 | 2
COC(=O)C1=C(C)N(C)C(=NCc2ccccc2)NC1CCc1ccccc1 (stereo unspecified) | . | . | . | 6 | -1 | .
CCOc1cccc(C(=O)Nc2ccccc2C(=O)N2CCN(C)CC2)c1 | 14 | -14 | -5 | 1 | -31 | -13
CCCc1cc(=O)oc2cc(C)cc(OC(C)C(=O)NCc3ccccn3)c12 (stereo unspecified) | 14 | -15 | -1 | -1 | -10 | -17
CCN(CC)S(=O)(=O)c1ccc(N=NC2=C(O)CCCC2=O)cc1 | 55* | -10 | -7 | 2 | 1 | -13
COC(=O)c1cc2c(c3c4cc(C)ccc4n(S(=O)(=O)c4cccc(C)c4)c13)C(=O)N(Cc1ccc(N(C)C)cc1)C2 | . | . | . | -2 | -13 | .
SMILES | OX1R antag-1 | CHO parental Ca | GPR7 antagonist | TAAR1 agonist | TAAR1 antag | OX1R antag-2
Cc1ccc(S(=O)(=O)CCc2nnc(N)s2)cc1C | 18 | 38* | -10 | 7 | 2 | 1
COc1ccc(NC(=O)C2c3ccccc3OCC(=O)N2CCc2ccccc2)cc1 (stereo unspecified) | . | . | . | 1 | -4 | .
CC(=O)N1/C(=C/c2ccc(N(C)C)cc2)C(=O)c2ccccc21 | . | . | 28* | 11 | 17 | .
O=C(NCc1cccc(CNC(=O)C(=O)NCc2ccco2)c1)C(=O)NCc1ccco1 | 5 | 33* | -1 | 2 | -11 | 14
Brc1cccc(-c2nc3ccc(Br)cn3c2Cc2ccccc2)c1 | . | . | . | 8 | 7 | .
NC(=O)c1ccccc1NC(=O)C(c1ccccc1)c1ccccc1 | 24 | -13 | . | 5 | 16 | -10
